The source made the active and inactive calls. The rule behind the calls is not given here.
Experiments:
[1] = tested on: Plasma; test: (§1) Anticoagulant activity in human platelet-rich plasma assessed as reduction in TF-induced thrombin generation by measuring Tmax of clotting time at 100 uM preincubated for 15 mins followed by TF addition by Z-Gly-Gly-Arg-AMC substrate based calibrated automated thrombography (reference value: 8.1 +/- 0.6 min); type: functional, cell-free
In short: (§2)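 Tissue-factor-triggered homogeneous thrombin generation followed by fluorogenic substrate cleavage. Read-outs: clotting time (T1/2), peak amplitude (Amax, AU/L), time to peak (Tmax) and ETP (AU·min/L). DMSO and buffer served as controls. n = 3, mean ± SD.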

[2] = tested on: Plasma; test: as §1, with “amplitude” for “Tmax”, “thrombin peak” for “clotting time”, “63” for “8.1”, “3.7 AU/L)” for “0.6 min)”; type: functional; conditions: 0.25 h; in short: as §2
[3] = target: T1, Coagulation factor XII (Homo sapiens) (UniProt P00748); test: Time dependent inhibition of human coagulation factor XIIA using Boc-Gln-Gly-Arg-AMC as fluorogenic substrate at 0.5 to 132 uM by fluorescence assay; conditions: dose 0.0005-132 µM, in the assay text read “0.5 nM to 132 uM” for “0.5 to 132 uM”
T1 sequence (whole entry): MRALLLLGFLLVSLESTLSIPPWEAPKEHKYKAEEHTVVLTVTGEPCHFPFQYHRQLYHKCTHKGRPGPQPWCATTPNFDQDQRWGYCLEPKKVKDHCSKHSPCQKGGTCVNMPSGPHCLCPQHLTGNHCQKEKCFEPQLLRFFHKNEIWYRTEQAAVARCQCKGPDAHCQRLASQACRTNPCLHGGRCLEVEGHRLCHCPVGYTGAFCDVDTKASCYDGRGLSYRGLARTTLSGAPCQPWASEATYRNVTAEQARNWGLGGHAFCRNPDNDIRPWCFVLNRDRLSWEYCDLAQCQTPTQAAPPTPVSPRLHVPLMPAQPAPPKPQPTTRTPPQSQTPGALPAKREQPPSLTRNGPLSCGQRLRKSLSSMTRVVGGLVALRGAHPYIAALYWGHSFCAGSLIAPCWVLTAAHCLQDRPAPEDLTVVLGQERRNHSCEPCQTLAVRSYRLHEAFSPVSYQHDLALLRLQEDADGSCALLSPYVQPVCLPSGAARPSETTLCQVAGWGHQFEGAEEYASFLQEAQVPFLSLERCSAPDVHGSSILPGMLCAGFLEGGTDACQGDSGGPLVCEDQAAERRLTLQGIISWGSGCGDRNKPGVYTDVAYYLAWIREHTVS
In short: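 Buffer: Tris-Cl pH 7.4 with NaCl, MgCl2, CaCl2, 0.1% BSA and 0.01% Triton X-100. Fluorescence (ex 355/em 460 nm) read kinetically every 87 s for up to 180 min. IC50 calculated at each time point and plotted against time.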

[4] = tested on: Blood; test: Anticoagulant activity in human blood assessed as concentration required to double the activated partial thromboplastin time incubated for 1 min followed by aPTT reagent based assay; type: functional
In short: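 Compounds were tested at 300 µM, and the increase was expressed relative to DMSO. The doubling concentration (EC2×) is the concentration prolonging aPTT twofold. At least triplicate, mean ± SD.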

[5] = tested on: HepG2; test: Cytotoxicity against human HepG2 cells assessed as reduction in cell viability at 100 uM incubated for 48 hrs by alamar blue assay relative to control; type: cell-based; conditions: hepg2, 48 h
[6] = target: Plasminogen (Homo sapiens, UniProt P00747); test: Inhibition of human plasmin using Mes-dArg-Phe-Arg-AMC as fluorogenic substrate measured at 1 min interval for 1 hr by fluorometric assay
Plasminogen, sequence (P00747 97-580 limits assumed): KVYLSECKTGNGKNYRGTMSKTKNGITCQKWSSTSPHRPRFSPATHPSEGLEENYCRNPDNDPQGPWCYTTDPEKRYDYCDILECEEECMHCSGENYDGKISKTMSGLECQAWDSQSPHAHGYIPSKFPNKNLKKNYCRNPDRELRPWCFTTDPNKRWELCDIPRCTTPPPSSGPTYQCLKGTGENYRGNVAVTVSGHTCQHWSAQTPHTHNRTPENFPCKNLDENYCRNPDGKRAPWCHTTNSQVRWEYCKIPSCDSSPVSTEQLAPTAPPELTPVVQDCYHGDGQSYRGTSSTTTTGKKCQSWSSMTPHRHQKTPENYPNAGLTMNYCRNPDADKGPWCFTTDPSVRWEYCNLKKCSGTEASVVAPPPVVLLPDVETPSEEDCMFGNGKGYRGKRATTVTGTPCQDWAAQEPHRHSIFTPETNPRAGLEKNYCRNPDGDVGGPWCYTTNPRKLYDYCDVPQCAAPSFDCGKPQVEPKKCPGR
Plasminogen, sequence (P00747 581-810 limits assumed): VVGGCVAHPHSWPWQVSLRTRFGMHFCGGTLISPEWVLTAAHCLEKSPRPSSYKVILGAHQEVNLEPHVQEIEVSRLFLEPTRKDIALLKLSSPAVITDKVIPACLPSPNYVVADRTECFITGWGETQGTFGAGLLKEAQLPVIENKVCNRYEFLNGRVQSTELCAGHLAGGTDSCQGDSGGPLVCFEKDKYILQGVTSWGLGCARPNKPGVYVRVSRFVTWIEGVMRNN

[7] = Inhibition of porcine trypsin using Z-Gly-Gly-Arg-AMC as fluorogenic substrate measured at 1 min interval for 1 hr by fluorometric assay; design: species or system Sus scrofa
[8] = target: T2, Coagulation factor X (Homo sapiens, UniProt P00742); test: Inhibition of human coagulation factor Xa using Boc-Ile-Glu-Gly-Arg-AMC as fluorogenic substrate measured at 1 min interval for 1 hr by fluorometric assay
T2 sequence (P00742 41-179 limits assumed): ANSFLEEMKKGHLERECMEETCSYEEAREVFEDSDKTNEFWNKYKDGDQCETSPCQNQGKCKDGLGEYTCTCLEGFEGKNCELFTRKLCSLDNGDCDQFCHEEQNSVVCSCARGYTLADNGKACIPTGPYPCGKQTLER
T2 sequence (P00742 235-488 limits assumed): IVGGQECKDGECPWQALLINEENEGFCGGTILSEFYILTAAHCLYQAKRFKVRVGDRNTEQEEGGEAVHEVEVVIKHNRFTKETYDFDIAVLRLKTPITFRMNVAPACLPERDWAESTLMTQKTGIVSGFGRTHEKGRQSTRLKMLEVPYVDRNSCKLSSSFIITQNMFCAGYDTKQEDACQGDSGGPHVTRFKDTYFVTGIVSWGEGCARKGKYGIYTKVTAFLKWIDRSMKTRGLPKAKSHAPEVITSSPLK

[9] = target: Prothrombin (Homo sapiens, UniProt P00734); test: Inhibition of human coagulation factor alpha-thrombin using Boc-Val-Pro-Arg-AMC as fluorogenic substrate measured at 1 min interval for 1 hr by fluorometric assay
[10] = target: T3, Coagulation factor XII (Homo sapiens, UniProt P00748); test: Inhibition of human coagulation factor XIIA using Boc-Gln-Gly-Arg-AMC as fluorogenic substrate measured at 1 min interval for 1 hr by fluorometric assay
T3 sequence (P00748 whole entry): T1 sequence (whole entry)

[11] = target: T1, Coagulation factor XII (Homo sapiens); test: Binding affinity to human plasma coagulation factor XIIA assessed as compound-adduct formation at molar ratio of 1:20 preincubated for 4 mins followed by desalination and measured after 120 mins by SEC/ESI-TOF mass spectra analysis; type: cell-free
In short: (§3)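 β-FXIIa incubated with inhibitor at a 1:20 molar ratio, then size-exclusion chromatography coupled to ESI-MS to measure the mass of enzyme–inhibitor complexes. Further runs checked complex stability to probe reversibility.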

[12] = target: T1, Coagulation factor XII (Homo sapiens); test: Binding affinity to human plasma coagulation factor XIIA assessed as compound-adduct formation at molar ratio of 1:20 preincubated for 4 mins followed by desalination and measured after 5 mins by SEC/ESI-TOF mass spectra analysis; type: cell-free; in short: as §3
[13] = target: T1, Coagulation factor XII (Homo sapiens); test: Binding affinity to human plasma coagulation factor XIIA assessed as compound-adduct formation by measuring change in molecular mass at molar ratio of 1:20 measured after 4 mins by SEC/ESI-TOF mass spectra analysis; type: cell-free; in short: as §3
[14] = tested on: Plasma; test: Antiplatelet activity in human platelet-rich plasma assessed as inhibition of TRAP6 induced platelet activation by measuring reduction in ATP release at 10 uM preincubated for 20 mins followed by TRAP6 addition and measured after 10 mins by luciferin-based luminescence assay; type: functional, cell-free; conditions: time 30.0 min
In short: (§4)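 Platelet activation measured as dense-granule ATP release by firefly luciferase bioluminescence. Compound-treated platelets were activated with MDA-MB-231 cells, thrombin or TRAP-6. TRAP-6-induced signal was set as 100%. Triplicate, mean ± SD.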

[15] = tested on: Plasma; test: Antiplatelet activity in human platelet-rich plasma assessed as inhibition of MDA-MB-231 induced platelet activation by measuring reduction in ATP release preincubated for 20 mins followed by tumor cell addition and measured after 30 mins by luciferin-based luminescence assay; type: functional, cell-free; conditions: time 50.0 min; in short: as §4
[16] = tested on: Plasma; test: Antiplatelet activity in […] assessed as inhibition of TRAP6-induced platelet aggregation at 0.1 to 10 uM by light transmission aggregometry; type: functional; conditions: Homo sapiens, dose 0.1-10 µM
[17] = tested on: Plasma; test: Antiplatelet activity in […] assessed as inhibition of thrombin-induced platelet aggregation at 1 to 10 uM by light transmission aggregometry; type: functional; conditions: Homo sapiens, dose 1-10 µM
[18] = tested on: Plasma; test: Antiplatelet activity in […] assessed as inhibition of MDA-MB-231-induced platelet aggregation at 10 uM by light transmission aggregometry; type: functional; conditions: Homo sapiens
[19] = tested on: Plasma; test: Antiplatelet activity in […] assessed as inhibition of MDA-MB-231-induced platelet aggregation at 1 uM by light transmission aggregometry; type: functional; conditions: Homo sapiens
[20] = target: T2, Coagulation factor X; test: Inhibition of human coagulation factor Xa using Boc-Ile-Glu-Gly-Arg-AMC as fluorogenic substrate at 5 uM measured at 1 min interval for 1 hr by fluorometric assay relative to control
[21] = tested on: CCF-STTG1; test: Cytotoxicity against human CCF-STTG1 cells assessed as reduction in cell viability at 100 uM incubated for 48 hrs by alamar blue assay relative to control; type: cell-based; conditions: ccf-sttg1, 48 h

| IC50 [6] [µM] | IC50 [7] [µM] | IC50 [9] [µM] | IC50 [10] [µM] | SMILES | Tmax [1] [min] | Activity [2] [AU/L] | 2aPTT [4] [µM] | Activity [5] [%] | other results |
| --- | --- | --- | --- | --- | --- | --- | --- | --- | --- |
| > 5 | > 5 | 0.375 | 0.029 | Nc1nc(-c2ccccn2)nn1C(=O)c1cccc2ccccc12 | 7 | 53.3 | 236 | 8 | TDI [3]: Active; IC50 [8]: > 5 µM |
| > 5 | > 5 | 0.027 | 0.138 | Nc1nc(-c2ccccn2)nn1C(=O)c1ccc2ccccc2c1 | 8 | 175.5 | 107 | 25 | Activity [11]: inactive; Activity [12]: inactive; Activity [13]: 154 Da; inhibition [14]: Active; inhibition [15]: Dose-dependent effect; inhibition [16]: inactive; inhibition [17]: Active; inhibition [18]: Active; inhibition [19]: Active; inhibition [20]: 48%; Activity [21]: 36% |
